# Screening results: PubChem BioAssay, The Scripps Research Institute Molecular Screening Center
# Most compounds without a hit are left out; they make up all but 1.5% or so of the library.
# proCasp3 act: activates human procaspase-3. P42574. recombinant procaspase-3 D3A, Ac-DEVD-pNA absorbance 405 nm. activation, % at 8.5 µM. 330,000 compounds, 0.11% hits;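 active means activation above the mean of all tested compounds plus 3 SD, cut at about 21% in these data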;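 further: 0% = DMSO alone and 100% = DMSO wells spiked with extra 5 µM PC-3 D3A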
# Target sequence (P42574 whole entry D9A/D28A/D175A): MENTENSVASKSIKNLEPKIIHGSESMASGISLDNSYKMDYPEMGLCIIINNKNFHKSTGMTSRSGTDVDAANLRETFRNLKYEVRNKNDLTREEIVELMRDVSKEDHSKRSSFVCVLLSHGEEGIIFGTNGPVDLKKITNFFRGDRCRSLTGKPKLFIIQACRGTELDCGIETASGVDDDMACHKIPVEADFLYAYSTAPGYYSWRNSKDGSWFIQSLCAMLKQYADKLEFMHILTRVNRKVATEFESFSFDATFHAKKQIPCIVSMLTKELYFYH
#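 Assay system: Autoprocessing-dead procaspase-3 D3A mutant enzyme; also added: Ac-DEVD-pNA; doses: one concentration, 8.5 µM nominal, 0.8% DMSO; times: 1 h compound preincubation, 2 h substrate hydrolysis at 25 °C; technique: 405 nm absorbance of p-nitroaniline, reads at 0 and 120 min; measure: % activation between DMSO and enzyme-spiked controls; repeats: single replicate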
# proCasp7 act: counter-screen for procaspase-3 activators: activators of human procaspase-7 | P55210 | recombinant procaspase-7, Ac-DEVD-pNA absorbance 405 nm; D23A/D198A/D206A triple mutant, cannot self-cleave; scale: DMSO 0, 5 µM enzyme 100 | activation, % at 8.5 µM | 330,000 compounds, 0.093% hits;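 active means percent activation above the screen-wide mean plus 3 SD, cut at about 25% in these data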
# Target sequence (P55210 whole entry D23A/D198A/D206A): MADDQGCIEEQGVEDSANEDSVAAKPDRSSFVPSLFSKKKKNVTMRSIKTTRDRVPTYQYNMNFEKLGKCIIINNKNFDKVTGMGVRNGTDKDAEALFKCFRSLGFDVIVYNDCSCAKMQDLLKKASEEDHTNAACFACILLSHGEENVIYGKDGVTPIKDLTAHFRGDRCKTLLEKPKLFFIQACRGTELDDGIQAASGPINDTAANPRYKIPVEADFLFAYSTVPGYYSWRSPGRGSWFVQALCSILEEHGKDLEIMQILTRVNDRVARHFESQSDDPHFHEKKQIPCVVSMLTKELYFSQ
#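 buffer or medium = Zinc-free HEPES/NaCl buffer, pH 7.4 | material = Procaspase-7 triple mutant (PC-7 D3A) | input = 2 µM procaspase-7 mutant as dispensed | signal = Epi-absorbance of released pNA at 405 nm, two timepoints | timing = 1 h preincubation, 2 h reaction | replicates = singlicate compound testing | evaluation = % activation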
# bovine MsrA act: activates bovine MsrA enzyme. purified bovine MsrA, absorbance read-out. activation, % at 10.6 µM. 360,000 compounds, 0.3% hits; in the data active means activation above about 7.5%;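 further: 0% = vehicle and 100% = reference activator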
# TbMetRS inhib: blocks T. brucei methionyl-tRNA synthetase activity; purified T. brucei MetRS, ATP depletion, Kinase-Glo luminescence; inhibition, % at 11.9 µM; 360,000 compounds, 0.4% hits; AID 624268;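 active means inhibition above a per-plate cutoff of the control wells' mean inhibition plus 3 SD, cut at about 5.5% in these data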;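 further: 0% = DMSO wells median and 100% = median of wells with control inhibitor compound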
#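 Test system – parasite MetRS enzyme · Reagent – substrates ATP, L-methionine and bulk Escherichia coli tRNA · Doses – 11.9 µM compound single dose, 0.9% DMSO · Times – 15 min enzyme-compound preincubation, 2 h reaction, 10 min detection, 25 °C · Signal – Kinase-Glo luminescence, ATP depletion format · Controls – DMSO-only wells as low control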
# MsrA inh: bovine MsrA inhibition; 360,000 compounds, 0.75% hits; inhibition, % at 15.5 µM; purified bovine MsrA, absorbance read-out; in the data active means inhibition above about 4.5%;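 further: 0% = vehicle wells with enzyme and 100% = reference inhibitor wells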
# Numbers without * were called inactive; · = no result shown.
SMILES,proCasp3 act,proCasp7 act,bovine MsrA act,TbMetRS inhib,MsrA inh
NC(=S)N/N=C/c1ccccc1OC(=O)c1cc2ccccc2oc1=O,9,-9,0,0,4.6*
OCC1SC(O)C(O)C(O)C1O (centres undefined),·,·,·,·,0
O=[N+]([O-])c1ccc(NC2CCCC2)cc1,0,-1,-6,0,0
CCOc1ccc(N(C)S(=O)(=O)c2cc(-c3cc(C)no3)ccc2OC)cc1,10,13,-2,0,1
CN1C(=C2C(=O)OC(C)(C)OC2=O)Sc2ccccc21,3,6,-4,0,4.8*
CC(C)NC1CCC(Nc2ccnc3cc(Cl)ccc23)CC1 (centres undefined),·,·,-4,0,2
O=C(N/C(=C\c1ccc([N+](=O)[O-])cc1)C(=O)N1CCOCC1)c1ccccc1,9,2,-7,-1,4.6*
C[C@@H]1ON(C)[C@H]2C[C@H]3c4[nH]c5c(-c6cccc(F)c6)cccc5c4CCN3C(=O)[C@@H]12,·,·,·,·,0
COc1cc(S(=O)(=O)N2CCN(C(=O)c3ccccc3F)CC2)c(OC)cc1NC(C)=O,·,·,1,-1,0
COC(=O)C1=C(C)N(Cc2ccccc2C(F)(F)F)C(=NCc2cc(OC)c(OC)c(OC)c2)NC1c1ccccc1 (centres undefined),·,·,·,·,-2
O=S(=O)(c1ccccc1)N1CCCc2nc(-c3ccccc3)ccc21,·,·,·,·,0
N#Cc1c(NC(=O)c2ccccc2Cl)n(Cc2ccccc2)c2nc3ccccc3nc12,-20,-23,-2,6.8*,1
COc1cccc(-c2cc3nc(-c4ccccc4)cc(N4CCN(C(=O)c5ccoc5)CC4)n3n2)c1,·,·,3,-1,0
Cc1[nH]c2ccccc2c1C(=O)c1c(N)[nH]c(C(=O)c2ccccc2)c1-c1ccc(Cl)cc1,·,·,·,·,1
O=C(NCc1nc2ccccc2[nH]1)C1=C[C@@H](c2ccccc2)C[C@@H](OCCCCO)O1,0,3,-1,70*,0
CCCCC1(C)OC(=O)C(=Cc2ccc(N(CC)CC)cc2)C(=O)O1 (centres undefined),-11,5,-5,-1,5.2*
O=C(NCCSCc1ccco1)Nc1cccc(Cl)c1,-3,2,-2,1,0
CCn1c(N)nc2c1c(=O)n(C)c(=O)n2C,8,7,0,0,1
COC(=O)C(=CC(=CN(C)C)C=C(C(=O)OC)C(=O)OC)C(=O)OC,-1,-1,-5,-1,4.5*
Cc1ccc(C(=O)N/C(=C\c2cccs2)c2nc3ccccc3[nH]2)cc1,-6,-8,-9,4,4.6*
Cn1cccc1-c1nc2ccc(NC(=O)c3ccco3)cc2[nH]1,3,3,-1,1,7.3*
COc1cc(/C=C/C(=O)Nc2ccc3nc4n(c(=O)c3c2)CCCC4)cc(OC)c1OC,-4,4,-3,1,4.6*
CC(C)N=C(N)N=C(N)Nc1ccc(Cl)cc1,-6,1,-1,2,-1
COc1ccc(C2CC(=O)C(c3ccc(Br)cc3)=CN2Cc2ccccc2)cc1 (centres undefined),·,·,·,·,0
O=C(Nc1ccc(NC(=O)c2cc([N+](=O)[O-])ccc2N2CCOCC2)cc1)c1cccs1,3,-5,-5,-1,4.6*
SMILES,proCasp3 act,proCasp7 act,bovine MsrA act,TbMetRS inhib,MsrA inh
Fc1ccc(/C=N/Nc2nc3ccccc3[nH]2)cc1F,1,2,-4,2,3
CC(CCC(C)C(C)(C)C)[C@@H]1CC[C@H]2C3C[C@H](OS(O)(=S)=S)[C@H]4C[C@H](OS(O)(=S)=S)[C@@H](OS(O)(=S)=S)C[C@]4(C)[C@H]3CC[C@]12C (some centres undefined) (tested in a mixture with another compound),-5,-1,-5,16*,·
O=C1OCCN1C(=O)[C@H]1[C@H](c2ccc([N+](=O)[O-])cc2)C(c2ccccc2)=NN1c1ccc(Br)cc1,-7,9,-2,0,4.8*
CCOC(=O)C1=CCN(S(C)(=O)=O)C1c1ccc(Cl)cc1 (centres undefined),·,·,·,·,0
N#CC(c1c(Cl)cccc1N1CCCCC1)N1CCCCC1 (centres undefined),·,·,·,·,0
OC(c1ccccc1)(c1ccccc1)C1CCN(CCCOc2ccccn2)CC1,·,·,·,·,0
C[C@@H]1CN([C@@H](C)CO)C(=O)CCCn2cc(nn2)CO[C@H]1CN(C)C(=O)Nc1ccc2c(c1)OCCO2,·,·,·,·,0
CC(CCCN1CCCC1)Nc1ccnc2cc(Cl)ccc12 (centres undefined),·,·,-1,0,4.8*
O=C(CNc1cc(S(=O)(=O)N2CCOCC2)ccc1NCC1CCCO1)Nc1ccc(F)c(F)c1 (centres undefined),6,-1,0,8.5*,1
COc1ccc2[nH]c(=O)c(CN(C(=O)NC3CCCCC3)C3CCCC3)cc2c1,6,0,-2,0,1
O=C(Nc1nc2c(cc3c4c(cccc42)CC3)s1)c1ccccc1Cl,-6,-2,-12,-1,4.6*
Fc1ccc(NC(=S)NCCc2ccc(Cl)cc2)cc1,-4,4,-11,0,0
O=C1Nc2c(Cl)cc(Cl)cc2C12Nc1ccccc1S2 (centres undefined),·,·,·,·,-1
CC(=O)N1CCN(CCN2C(C)=CC(=C(C#N)C#N)C=C2C)CC1,6,7,-11,0,3
O=C1[C@@H]2Cc3c([nH]c4ccccc34)C(c3ccc(Cl)cc3)N2C(=O)CN1CCO (some centres undefined),7,-2,-2,6.0*,1
CN(C)C(=O)c1ccccc1Sc1cc(Cl)ccc1Cl,1,4,-4,-2,0
CCc1nnc(NC(=O)CSc2ccc(-c3nc4ccccc4[nH]3)cn2)s1,0,-3,-8,9.9*,2
O=C(NCc1cccc(C(F)(F)F)c1)c1cc(Cl)cc(Cl)c1,1,36*,-3,0,0
COC(=O)c1cc2c(c3c4cc(C)ccc4n(S(=O)(=O)c4ccccc4)c13)C(=O)N(Cc1ccc(C(F)(F)F)cc1)C2,·,·,·,·,0
C[C@H]1C=C(C(=O)NCc2nc3ccccc3[nH]2)O[C@@H](OCc2ccc(CO)cc2)C1,-5,-15,-5,24*,-1
